Measurements published in ChEMBL document CHEMBL4680373, “Evaluation of 5-(Trifluoromethyl)-1,2,4-oxadiazole-Based Class IIa HDAC Inhibitors for Huntington's Disease” (ACS Med Chem Lett, 2021).

Assays:
[1] = biological target: Histone deacetylase 4 (Homo sapiens, UniProt P56524); assay: Inhibition of Class 2A HDAC4 in human Jurkat E6.1 cells using Boc-Lys-(TFA)-AMC as substrate by fluorogenic assay; format: cell-based
Method in brief: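 Whole-cell assay in Jurkat E6.1 cells with artificial fluorogenic substrates: Boc-Lys-(TFA)-AMC for class IIa/HDAC8 activity, which in this line is mostly HDAC4, and Boc-Lys-(Ac)-AMC for class I/IIb activity. IC50 given as the geometric mean of three experiments.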

[2] = Intrinsic Clearance in mouse liver microsomes; format: ADME, Microsome; settings: read-out: CLH
[3] = Inhibition of Class 2A HDAC in human HEK293 cells using Boc-Lys(TFA) as substrate by fluorogenic assay; format: cell-based
[4] = biological target: Class 1 histone deacetylase (Homo sapiens, UniProt Q13547+O15379+Q92769+Q9BY41); assay: Inhibition of Class 1 HDAC in human HEK293 cells using H4K12 as substrate by fluorogenic assay; format: cell-based
[5] = biological target: Cav1.2 (voltage-dependent L-type calcium channel subunit alpha-1C) (Rattus norvegicus, UniProt P22002); assay: Displacement of [3H]Diltiazem from Cav1.2 in rat brain at 10 uM incubated for 120 mins by radiometric scintillation counting analysis; format: tissue-based; settings: probe [3H]Diltiazem
Method in brief: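 Broad selectivity panel of binding, cellular, functional and enzymatic assays run by a contract lab. Each test was done at a single 10 μM concentration and reported as percent inhibition.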

[6] = biological target: Muscarinic acetylcholine receptor M1 (Homo sapiens, UniProt P11229); assay: Displacement of [3H]pirenzapine from human recombinant M1 receptor incubated for 1 hr by radiometric scintillation counting analysis
[7] = biological target: Muscarinic acetylcholine receptor M3 (Homo sapiens, UniProt P20309); assay: Displacement of [3H]4-DAMP from human recombinant M3 receptor incubated for 1 hr by radiometric scintillation counting analysis
[8] = biological target: Muscarinic acetylcholine receptor M4 (Homo sapiens, UniProt P08173); assay: Displacement of [3H]4-DAMP from human recombinant M4 receptor incubated for 1 hr by radiometric scintillation counting analysis
[9] = biological target: Cytochrome P450 2C9 (Homo sapiens, UniProt P11712); assay: Inhibition of CYP2C9 in human liver microsomes using diclofenac as substrate incubated for 15 mins by LC-MS/MS analysis; format: ADME
[10] = Time during which drug concentration exceeds the IC50 for inhibition of human Class 2A HDAC in C57BL/6J mouse brain at 100 mg/kg, po administered via gavage by LC-MS/MS analysis; format: organism-based; settings: in vivo
Method in brief: (§1)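 Single oral gavage doses of 10, 30 or 100 mg/kg were given to C57/BL6 mice. Brain and blood were sampled from 0.25 to 12 h and compound measured by LC-MS/MS. The time that total brain exposure stayed above the class IIa cellular IC50 was then estimated.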

[11] = Volume of distribution in C57BL/6J mouse at 3.3 mg/kg, iv by LC-MS/MS analysis; format: ADME, organism-based; settings: in vivo
Method in brief: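 Fed male C57Bl/6 mice dosed once intravenously at 3.3 mg/kg and by oral gavage at 11.5 mg/kg. Compound levels were quantified to derive PK parameters.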

[12] = Tmax in C57BL/6J mouse brain at 11.5 mg/kg, po administered via gavage by LC-MS/MS analysis; format: ADME, organism-based
[13] = Time during which drug concentration exceeds the IC50 for inhibition of human Class 2A HDAC in C57BL/6J mouse brain at 10 mg/kg, po administered via gavage by LC-MS/MS analysis; format: organism-based; settings: in vivo; method in brief: as §1
[14] = Time during which drug concentration exceeds the IC50 for inhibition of human Class 2A HDAC in C57BL/6J mouse brain at 30 mg/kg, po administered via gavage by LC-MS/MS analysis; format: organism-based; settings: in vivo; method in brief: as §1
[15] = In vivo inhibition of Class 1 HDAC in C57BL/6J mouse brain assessed as increase in H4K12 acetylation administered orally via gavage measured after 2 to 4 hrs by dot blot technique; format: organism-based; settings: po, dose lower 10 mg/kg, time lower 2 hrs, dose upper 100 mg/kg, time upper 4 hrs
Method in brief: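 Mice received single oral gavage doses of 10, 30 or 100 mg/kg, and brains were sampled from 0.25 to 12 h. Brain compound levels were measured by LC-MS/MS. Dot blots read H4K12 acetylation normalized to histone H4, or pan-acetyl-lysine normalized to tubulin.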

[16] = In vivo inhibition of Class 2B HDAC in C57BL/6J mouse brain assessed as increase in tubulin acetylation administered orally via gavage measured after 2 hrs by western blot analysis; format: organism-based; settings: po, dose 10-100 mg/kg
Method in brief: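 Brain samples were taken 2 h after single oral gavage doses (10, 30, 100 mg/kg). Western blots probed H3, H4 and tubulin acetylation, each normalized to its own total-protein band. Comparison was against samples taken 5 min after a 10 mg/kg dose.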

[17] = Toxicity in CBAxC57BL/6J mouse assessed as effect on body temperature at 10 to 100 mg/kg, po bid for 14.5 days; format: organism-based; settings: in vivo, 348 h, dose 10-100 mg/kg, time 14.5 day
Method in brief: (§2)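 R6/2 HD mice and wild-type littermates, male and female, were dosed orally b.i.d. at 10, 30 or 100 mg/kg or with vehicle for 14.5 days. Vehicle was 10% (w/v) hydroxypropyl-β-cyclodextrin in 50 mM citrate buffer. Body weight, body temperature, passive observations and active manipulation scores were recorded. Blood and brain were collected 2 h after the final dose.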

[18] = Toxicity in CBAxC57BL/6J mouse assessed as effect on head tremor at 10 to 100 mg/kg, po bid for 14.5 days; format: organism-based; settings: in vivo, 348 h, dose 10-100 mg/kg, time 14.5 day; method in brief: as §2
[19] = Toxicity in CBAxC57BL/6J mouse assessed as effect on shivering at 10 to 100 mg/kg, po bid for 14.5 days; format: organism-based; settings: in vivo, 348 h, dose 10-100 mg/kg, time 14.5 day; method in brief: as §2
[20] = Toxicity in CBAxC57BL/6J mouse assessed as effect on loss of paw pull at 10 to 100 mg/kg, po bid for 14.5 days; format: organism-based; settings: in vivo, 348 h, dose 10-100 mg/kg, time 14.5 day; method in brief: as §2
[21] = Toxicity in CBAxC57BL/6J mouse assessed as effect on irritability at 10 to 100 mg/kg, po bid for 14.5 days; format: organism-based; settings: in vivo, 348 h, dose 10-100 mg/kg, time 14.5 day; method in brief: as §2
[22] = In vivo inhibition of Class 1 HDAC in CBAxC57BL/6J mouse brain assessed as increase in histone H4 acetylation at 30 to 100 mg/kg, po bid for 14.5 days by western blot analysis; format: organism-based; settings: 348 h, dose 30-100 mg/kg, time 14.5 day
Method in brief: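 R6/2 and wild-type littermate mice of both sexes were dosed orally b.i.d. for 14.5 days with 10, 30 or 100 mg/kg or vehicle (10% w/v hydroxypropyl-β-cyclodextrin in 50 mM citrate buffer). Half-brains were collected 2 h after the last dose. Dot blots measured global and H4K12 acetylation; Western blots measured H3, H4 and tubulin acetylation. Genotypes were pooled.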

Cav1.2 (voltage-dependent L-type calcium channel subunit alpha-1C), sequence (P22002 whole entry): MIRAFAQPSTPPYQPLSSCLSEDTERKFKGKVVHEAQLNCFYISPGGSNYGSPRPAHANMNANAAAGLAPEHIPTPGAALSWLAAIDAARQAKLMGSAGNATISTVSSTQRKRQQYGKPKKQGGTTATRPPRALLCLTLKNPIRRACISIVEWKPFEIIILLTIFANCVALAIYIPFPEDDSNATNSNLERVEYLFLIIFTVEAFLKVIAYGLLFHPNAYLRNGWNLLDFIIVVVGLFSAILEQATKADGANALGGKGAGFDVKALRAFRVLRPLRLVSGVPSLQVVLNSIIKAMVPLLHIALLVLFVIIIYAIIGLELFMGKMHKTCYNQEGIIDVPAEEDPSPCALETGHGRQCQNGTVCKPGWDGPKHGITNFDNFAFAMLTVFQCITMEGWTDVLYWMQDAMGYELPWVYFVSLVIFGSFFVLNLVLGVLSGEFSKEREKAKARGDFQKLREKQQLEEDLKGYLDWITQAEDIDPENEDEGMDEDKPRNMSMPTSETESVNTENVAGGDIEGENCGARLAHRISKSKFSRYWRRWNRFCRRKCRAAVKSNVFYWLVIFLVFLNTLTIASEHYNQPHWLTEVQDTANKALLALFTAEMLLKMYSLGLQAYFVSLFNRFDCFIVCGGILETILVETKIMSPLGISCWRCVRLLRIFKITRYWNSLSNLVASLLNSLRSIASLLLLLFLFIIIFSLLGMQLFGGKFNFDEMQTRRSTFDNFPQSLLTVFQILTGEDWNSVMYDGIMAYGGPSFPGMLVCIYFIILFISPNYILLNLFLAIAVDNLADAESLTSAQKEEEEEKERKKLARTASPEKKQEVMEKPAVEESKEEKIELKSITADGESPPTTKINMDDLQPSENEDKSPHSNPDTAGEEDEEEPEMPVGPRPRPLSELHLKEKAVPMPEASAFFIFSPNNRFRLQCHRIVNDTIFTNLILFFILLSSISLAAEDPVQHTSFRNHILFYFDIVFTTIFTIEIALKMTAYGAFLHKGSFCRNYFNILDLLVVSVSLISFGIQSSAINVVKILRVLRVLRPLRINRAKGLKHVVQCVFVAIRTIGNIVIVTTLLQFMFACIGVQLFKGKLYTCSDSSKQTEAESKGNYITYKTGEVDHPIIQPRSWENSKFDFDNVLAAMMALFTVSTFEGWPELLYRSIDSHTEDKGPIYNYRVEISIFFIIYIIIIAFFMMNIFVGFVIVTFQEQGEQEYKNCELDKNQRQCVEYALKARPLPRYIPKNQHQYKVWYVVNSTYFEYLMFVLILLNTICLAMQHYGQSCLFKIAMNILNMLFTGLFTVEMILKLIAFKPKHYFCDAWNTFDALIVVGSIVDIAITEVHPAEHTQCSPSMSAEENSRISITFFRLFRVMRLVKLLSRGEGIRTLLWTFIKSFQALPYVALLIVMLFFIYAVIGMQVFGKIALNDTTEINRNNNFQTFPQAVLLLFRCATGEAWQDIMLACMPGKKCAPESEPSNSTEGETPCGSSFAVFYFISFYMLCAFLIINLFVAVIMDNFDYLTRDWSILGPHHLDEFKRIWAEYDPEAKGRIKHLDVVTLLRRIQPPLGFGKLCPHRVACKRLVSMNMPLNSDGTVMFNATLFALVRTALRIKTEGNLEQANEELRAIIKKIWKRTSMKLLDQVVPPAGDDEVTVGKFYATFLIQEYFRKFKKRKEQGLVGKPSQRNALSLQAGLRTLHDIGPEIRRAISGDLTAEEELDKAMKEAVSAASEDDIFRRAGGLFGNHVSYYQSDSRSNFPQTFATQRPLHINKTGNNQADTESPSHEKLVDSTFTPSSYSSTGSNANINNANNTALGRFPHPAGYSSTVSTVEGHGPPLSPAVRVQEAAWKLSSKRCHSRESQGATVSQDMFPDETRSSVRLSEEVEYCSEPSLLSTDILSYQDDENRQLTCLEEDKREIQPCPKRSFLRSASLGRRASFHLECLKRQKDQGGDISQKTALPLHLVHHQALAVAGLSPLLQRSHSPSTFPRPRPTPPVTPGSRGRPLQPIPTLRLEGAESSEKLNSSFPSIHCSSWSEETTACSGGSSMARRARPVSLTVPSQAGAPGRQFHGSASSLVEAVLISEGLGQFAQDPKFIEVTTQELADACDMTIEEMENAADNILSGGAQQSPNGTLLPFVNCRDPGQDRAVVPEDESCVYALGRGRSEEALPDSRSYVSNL
Muscarinic acetylcholine receptor M3, sequence (P20309 whole entry): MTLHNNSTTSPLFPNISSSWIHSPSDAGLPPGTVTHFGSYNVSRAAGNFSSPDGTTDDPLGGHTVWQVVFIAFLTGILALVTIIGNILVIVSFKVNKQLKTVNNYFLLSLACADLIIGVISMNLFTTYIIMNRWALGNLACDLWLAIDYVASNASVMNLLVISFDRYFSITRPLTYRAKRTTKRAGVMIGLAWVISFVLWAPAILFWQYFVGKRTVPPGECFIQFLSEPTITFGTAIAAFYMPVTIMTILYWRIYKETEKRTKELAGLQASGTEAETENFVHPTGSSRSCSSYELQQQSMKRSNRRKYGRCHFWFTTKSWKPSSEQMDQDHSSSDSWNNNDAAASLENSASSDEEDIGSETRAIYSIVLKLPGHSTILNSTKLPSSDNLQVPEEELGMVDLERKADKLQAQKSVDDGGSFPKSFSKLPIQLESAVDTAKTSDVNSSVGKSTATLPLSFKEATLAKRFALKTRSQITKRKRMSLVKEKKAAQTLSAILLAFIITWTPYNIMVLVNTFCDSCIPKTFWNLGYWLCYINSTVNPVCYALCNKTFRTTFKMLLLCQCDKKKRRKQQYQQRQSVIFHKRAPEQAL
Muscarinic acetylcholine receptor M1, sequence (P11229 whole entry): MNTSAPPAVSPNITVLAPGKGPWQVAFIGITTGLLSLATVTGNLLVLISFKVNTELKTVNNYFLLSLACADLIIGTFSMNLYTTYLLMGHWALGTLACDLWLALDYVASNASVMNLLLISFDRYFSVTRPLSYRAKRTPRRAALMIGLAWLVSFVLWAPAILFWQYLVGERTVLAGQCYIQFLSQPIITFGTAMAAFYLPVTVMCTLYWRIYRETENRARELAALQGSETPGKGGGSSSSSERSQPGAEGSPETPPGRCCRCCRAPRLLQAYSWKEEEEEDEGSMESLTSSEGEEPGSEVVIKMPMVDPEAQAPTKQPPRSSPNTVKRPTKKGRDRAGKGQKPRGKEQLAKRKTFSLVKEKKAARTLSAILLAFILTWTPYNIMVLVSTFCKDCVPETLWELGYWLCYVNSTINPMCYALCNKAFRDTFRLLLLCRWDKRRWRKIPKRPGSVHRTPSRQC
Histone deacetylase 4, sequence (P56524 whole entry): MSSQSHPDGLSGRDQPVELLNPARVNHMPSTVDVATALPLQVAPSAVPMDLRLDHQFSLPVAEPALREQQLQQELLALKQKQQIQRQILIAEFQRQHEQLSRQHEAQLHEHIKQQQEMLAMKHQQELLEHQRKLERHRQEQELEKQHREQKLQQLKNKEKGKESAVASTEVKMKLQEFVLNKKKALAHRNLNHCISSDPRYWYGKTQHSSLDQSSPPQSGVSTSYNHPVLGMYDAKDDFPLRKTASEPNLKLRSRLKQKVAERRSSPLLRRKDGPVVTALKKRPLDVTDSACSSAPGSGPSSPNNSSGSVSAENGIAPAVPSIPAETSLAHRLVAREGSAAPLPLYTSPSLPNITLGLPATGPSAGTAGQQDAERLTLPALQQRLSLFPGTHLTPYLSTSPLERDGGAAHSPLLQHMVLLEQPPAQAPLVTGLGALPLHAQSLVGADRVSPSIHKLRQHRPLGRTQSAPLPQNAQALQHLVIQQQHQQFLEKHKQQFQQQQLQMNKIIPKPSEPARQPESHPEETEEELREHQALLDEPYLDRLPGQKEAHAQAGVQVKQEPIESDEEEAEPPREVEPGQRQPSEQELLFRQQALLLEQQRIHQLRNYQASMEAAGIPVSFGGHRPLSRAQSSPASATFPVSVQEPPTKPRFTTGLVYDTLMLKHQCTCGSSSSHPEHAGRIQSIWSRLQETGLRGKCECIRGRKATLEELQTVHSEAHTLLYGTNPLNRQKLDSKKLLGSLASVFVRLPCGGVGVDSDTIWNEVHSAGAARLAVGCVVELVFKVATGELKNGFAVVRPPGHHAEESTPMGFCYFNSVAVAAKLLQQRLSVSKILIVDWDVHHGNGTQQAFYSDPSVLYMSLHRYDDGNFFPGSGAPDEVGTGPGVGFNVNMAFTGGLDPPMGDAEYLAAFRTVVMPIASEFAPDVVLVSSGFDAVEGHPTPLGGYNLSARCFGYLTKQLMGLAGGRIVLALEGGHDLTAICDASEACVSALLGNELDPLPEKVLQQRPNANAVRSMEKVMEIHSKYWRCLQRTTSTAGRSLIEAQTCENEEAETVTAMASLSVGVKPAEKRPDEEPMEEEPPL
Cytochrome P450 2C9, sequence (P11712 whole entry): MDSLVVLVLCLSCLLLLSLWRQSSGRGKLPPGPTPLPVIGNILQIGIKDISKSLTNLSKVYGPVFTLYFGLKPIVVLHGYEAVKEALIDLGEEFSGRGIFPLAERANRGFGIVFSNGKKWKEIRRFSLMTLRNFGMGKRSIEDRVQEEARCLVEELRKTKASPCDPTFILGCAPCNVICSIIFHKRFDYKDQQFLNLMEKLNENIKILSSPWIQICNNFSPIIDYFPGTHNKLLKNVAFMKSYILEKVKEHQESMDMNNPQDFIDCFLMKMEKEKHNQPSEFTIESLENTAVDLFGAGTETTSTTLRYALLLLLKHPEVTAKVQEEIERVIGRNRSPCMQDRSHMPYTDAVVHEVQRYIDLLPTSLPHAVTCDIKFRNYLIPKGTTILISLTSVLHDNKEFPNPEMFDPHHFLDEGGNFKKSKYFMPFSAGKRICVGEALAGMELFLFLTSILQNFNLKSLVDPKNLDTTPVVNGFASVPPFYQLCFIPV

C[C@H](CN1CCC[C@@H]1C)NC(=O)c1ccc(-c2noc(C(F)(F)F)n2)cc1
IC50 [1]: 0.04 µM
CLint scaled [2]: 86 mL/min/kg
IC50 [3]: 0.01 µM
IC50 [4]: 9.9 µM
inhibition at 2 h, 10 µM [5]: > 50%
Kd [6]: > 5 µM
Kd [7]: > 5 µM
Kd [8]: > 5 µM
IC50 [9]: > 50 µM
T>IC50 [10]: 14 h
Vd [11]: 3.8 L/kg
Tmax [12]: 30 min
T>IC50 [13]: 4 h
T>IC50 [14]: 8 h
Activity [15]: Toxic
Activity [16]: Toxic
Activity [17]: Non-Toxic
Activity [18]: Non-Toxic
Activity [19]: Non-Toxic
Activity [20]: Non-Toxic
Activity [21]: Non-Toxic
Activity [22]: Toxic
